Tests used:
A-431 [1] = assay: Inhibition of cell growth of human epidermoid carcinoma xenograft (A431) model using cell based assay; type: functional
SW-620 = assay: Inhibition of cell growth of SW620 cell lines using cell-based assay; type: functional; conditions: Homo sapiens
In short: (§1)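 Cells kept in RPMI-1640 with 5% fetal bovine serum and plated at 5.0 × 10^4/mL. Next day they were dosed at 0.5, 5, 50, 500 and 5000 ng/mL and cultured 2 days. Survival was read by sulforhodamine B. IC50 is the concentration inhibiting growth by 50%, taken from the five-point dose-response curve.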

SK-BR-3 = assay: Inhibition of cell growth of SKBr3 cell lines using cell-based assay; type: functional; conditions: Homo sapiens; in short: as §1
[2] = target: Receptor tyrosine-protein kinase erbB-2 (Homo sapiens, UniProt P04626); assay: Inhibition of human epidermal growth factor receptor (HER-2) using enzyme assay
Chain of Receptor tyrosine-protein kinase erbB-2 (P04626 whole entry, the tested form may be a part): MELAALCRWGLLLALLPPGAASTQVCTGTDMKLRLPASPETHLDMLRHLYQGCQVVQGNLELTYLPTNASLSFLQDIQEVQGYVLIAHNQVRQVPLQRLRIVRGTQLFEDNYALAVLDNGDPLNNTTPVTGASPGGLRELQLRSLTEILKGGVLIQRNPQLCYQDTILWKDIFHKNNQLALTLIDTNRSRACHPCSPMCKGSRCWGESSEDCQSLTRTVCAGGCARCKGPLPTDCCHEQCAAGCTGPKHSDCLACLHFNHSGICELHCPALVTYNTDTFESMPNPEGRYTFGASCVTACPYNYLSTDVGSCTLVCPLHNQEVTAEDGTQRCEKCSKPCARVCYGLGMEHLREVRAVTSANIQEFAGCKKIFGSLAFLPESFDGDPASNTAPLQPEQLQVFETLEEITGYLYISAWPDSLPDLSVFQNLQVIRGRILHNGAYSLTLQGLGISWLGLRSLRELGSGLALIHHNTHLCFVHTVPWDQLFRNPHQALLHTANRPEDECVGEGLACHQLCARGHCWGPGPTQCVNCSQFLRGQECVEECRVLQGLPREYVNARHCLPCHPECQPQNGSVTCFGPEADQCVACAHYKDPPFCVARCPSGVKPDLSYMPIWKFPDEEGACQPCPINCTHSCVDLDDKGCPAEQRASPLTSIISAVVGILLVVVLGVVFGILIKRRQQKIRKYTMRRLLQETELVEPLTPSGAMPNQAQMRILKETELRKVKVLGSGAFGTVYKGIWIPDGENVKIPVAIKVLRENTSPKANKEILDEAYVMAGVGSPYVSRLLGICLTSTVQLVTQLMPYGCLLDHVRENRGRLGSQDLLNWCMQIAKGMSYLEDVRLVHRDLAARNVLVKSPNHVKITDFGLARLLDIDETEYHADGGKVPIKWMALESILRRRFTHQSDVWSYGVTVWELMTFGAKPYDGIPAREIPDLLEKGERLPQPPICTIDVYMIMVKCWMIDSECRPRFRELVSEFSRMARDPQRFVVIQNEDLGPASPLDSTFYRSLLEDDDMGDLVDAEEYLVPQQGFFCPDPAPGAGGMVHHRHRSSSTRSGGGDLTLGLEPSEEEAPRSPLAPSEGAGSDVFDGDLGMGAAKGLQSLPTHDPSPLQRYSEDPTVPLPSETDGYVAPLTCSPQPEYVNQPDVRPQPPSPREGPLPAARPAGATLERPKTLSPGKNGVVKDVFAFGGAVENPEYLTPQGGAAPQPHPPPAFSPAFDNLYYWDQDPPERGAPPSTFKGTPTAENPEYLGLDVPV
In short: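 His6-tagged HER-2 cytoplasmic domain was expressed in Sf-9 cells and purified on Ni-NTA (about 80% pure). Enzyme (12.5 ng/well) was preincubated with compound 10 min at room temperature in HEPES pH 7.4. Autophosphorylation ran 1 h with MnCl2/Na3VO4/DTT buffer plus 0.1 mM ATP–50 mM MgCl2 (as added). Europium anti-phosphotyrosine time-resolved fluorescence was read at 340/615 nm. IC50 came from eight concentrations, mean of duplicates.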

[3] = target: Epidermal growth factor receptor (Homo sapiens, UniProt P00533); assay: Inhibition of epidermal growth factor receptor using enzyme assay
Chain of Epidermal growth factor receptor (P00533 whole entry): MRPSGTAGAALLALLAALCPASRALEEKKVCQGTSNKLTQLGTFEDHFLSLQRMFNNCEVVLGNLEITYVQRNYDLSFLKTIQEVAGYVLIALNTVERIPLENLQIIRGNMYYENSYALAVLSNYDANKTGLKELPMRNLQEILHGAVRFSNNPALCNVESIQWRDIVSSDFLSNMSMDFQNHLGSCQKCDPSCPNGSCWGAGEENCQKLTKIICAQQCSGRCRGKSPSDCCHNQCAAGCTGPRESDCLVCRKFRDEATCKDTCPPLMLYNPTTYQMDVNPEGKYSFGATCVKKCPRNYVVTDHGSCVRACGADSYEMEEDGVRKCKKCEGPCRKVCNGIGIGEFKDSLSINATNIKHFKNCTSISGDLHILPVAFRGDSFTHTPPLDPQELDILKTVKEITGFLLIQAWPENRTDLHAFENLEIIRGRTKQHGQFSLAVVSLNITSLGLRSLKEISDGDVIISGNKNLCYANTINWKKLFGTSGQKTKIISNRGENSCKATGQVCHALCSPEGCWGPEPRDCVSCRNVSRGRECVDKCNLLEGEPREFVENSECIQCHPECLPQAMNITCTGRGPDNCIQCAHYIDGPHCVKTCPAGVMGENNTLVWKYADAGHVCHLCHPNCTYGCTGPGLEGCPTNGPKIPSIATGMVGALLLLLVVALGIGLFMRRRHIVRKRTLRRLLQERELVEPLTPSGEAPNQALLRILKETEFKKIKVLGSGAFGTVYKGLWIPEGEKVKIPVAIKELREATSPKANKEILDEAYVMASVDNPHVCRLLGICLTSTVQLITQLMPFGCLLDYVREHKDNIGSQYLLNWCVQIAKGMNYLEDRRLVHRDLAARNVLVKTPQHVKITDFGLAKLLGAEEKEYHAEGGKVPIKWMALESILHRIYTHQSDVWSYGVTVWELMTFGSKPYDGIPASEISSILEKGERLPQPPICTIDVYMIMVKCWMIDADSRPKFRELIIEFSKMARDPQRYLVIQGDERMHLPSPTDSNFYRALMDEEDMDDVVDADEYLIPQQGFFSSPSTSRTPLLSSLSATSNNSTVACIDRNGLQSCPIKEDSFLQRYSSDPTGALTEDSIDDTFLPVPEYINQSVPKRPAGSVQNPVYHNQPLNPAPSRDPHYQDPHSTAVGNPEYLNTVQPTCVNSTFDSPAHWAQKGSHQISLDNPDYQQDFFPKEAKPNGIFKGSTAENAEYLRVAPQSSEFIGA

A-431 [4] = assay: Inhibition of human epidermoid carcinoma xenograft (A431) tumor growth; type: functional, cell-based
In short: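 Female athymic nu/nu mice received 5 × 10^6 A431 cells sc in the flank. At 80–120 mg tumor mass they were randomized, 10 per group. Dosing was oral, once daily on days 1–10, 40 mg/kg in 0.2% Klucel, with a vehicle control. Tumor mass [(length × width²)/2] was measured every 7 days from day 8 to 29. Relative growth is versus day 0, compared by Student t-test of log values.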

| Structure (SMILES) | IC50 (A-431 [1]) [nM] | IC50 (SW-620) [nM] | IC50 (SK-BR-3) [nM] | IC50 [2] [nM] | IC50 [3] [nM] | IC50 (A-431 [4]) [nM] |
| --- | --- | --- | --- | --- | --- | --- |
| COC[C@@H]1CCCN1C/C=C\C(=O)Nc1ccc2ncnc(Nc3cccc(Br)c3)c2c1 | 353 | 2860 | 13 | 2920 | 194 |  |
| COC[C@@H]1CCCN1C/C=C/C(=O)Nc1ccc2ncnc(Nc3cccc(Br)c3)c2c1 | 222 | 2620 | 2 | 1910 | 131 |  |
| C=CC(=O)Nc1ccc2ncnc(Nc3cccc(Br)c3)c2c1 |  | 4130 | 15 | 114 |  | 95 |
| O=C(/C=C/CN1CCOCC1)Nc1ccc2ncnc(Nc3cccc(Br)c3)c2c1 | 1890 | 10700 | 13 | 2780 | 74 |  |
| COCCOCC#CC(=O)Nc1ccc2ncnc(Nc3cccc(Br)c3)c2c1 | 77 | 945 | 9 | 116 | 65 |  |
| CCCN(CC#CC(=O)Nc1ccc2ncnc(Nc3cccc(Br)c3)c2c1)CCC | 42 | 198 | 2 | 177 | 62 |  |
| CCN(CC)CC#CC(=O)Nc1ccc2ncnc(Nc3cccc(Br)c3)c2c1 | 111 | 610 | 6 | 38 | 12 |  |
| O=C(C#CCN1CCSCC1)Nc1ccc2ncnc(Nc3cccc(Br)c3)c2c1 | 83 | 581 | 2 | 124 | 95 |  |
| C/C=C\C(=O)Nc1ccc2ncnc(Nc3cccc(Br)c3)c2c1 |  | 12500 | 742 | 21700 |  |  |
| CN(C)CC#CC(=O)Nc1ccc2ncnc(Nc3cccc(Br)c3)c2c1 |  | 530 | 11 | 14 |  |  |
| C=CCN(C)CC#CC(=O)Nc1ccc2ncnc(Nc3cccc(Br)c3)c2c1 |  | 289 | 1 | 85 | 71 | 33 |
| COC[C@H]1CCCN1C/C=C/C(=O)Nc1ccc2ncnc(Nc3cccc(Br)c3)c2c1 | 616 | 10100 | 1 | 733 | 85 |  |
| COCCN(C)C/C=C/C(=O)Nc1ccc2ncnc(Nc3cccc(Br)c3)c2c1 | 564 | 5890 | 3 | 634 | 62 |  |
| O=C(C#CCN1CCCCC1)Nc1ccc2ncnc(Nc3cccc(Br)c3)c2c1 | 32 | 302 | 2 | 73 | 57 |  |
| COCC#CC(=O)Nc1ccc2ncnc(Nc3cccc(Br)c3)c2c1 | 268 | 1730 | 46 | 33 | 9 |  |
| CN(C)/C=C/C(=O)Nc1ccc2ncnc(Nc3cccc(Br)c3)c2c1 |  | 12100 | 1760 | 25700 | 250 | 2100 |
| CC(C)N(C)CC#CC(=O)Nc1ccc2ncnc(Nc3cccc(Br)c3)c2c1 | 77 | 232 | 4 | 113 | 85 |  |
| CC#CC(=O)Nc1ccc2ncnc(Nc3cccc(Br)c3)c2c1 |  | 1500 | 17 | 378 |  |  |
| CCN(CC)C/C=C/C(=O)Nc1ccc2ncnc(Nc3cccc(Br)c3)c2c1 | 194 | 2390 | 2 | 1160 | 73 |  |

| Structure (SMILES) | IC50 (A-431 [1]) [nM] | IC50 (SW-620) [nM] | IC50 (SK-BR-3) [nM] | IC50 [2] [nM] | IC50 [3] [nM] | IC50 (A-431 [4]) [nM] |
| --- | --- | --- | --- | --- | --- | --- |
| C=C(C)C(=O)Nc1ccc2ncnc(Nc3cccc(Br)c3)c2c1 |  | 20700 | 2220 | 15200 |  |  |
| CCN1CCN(CC#CC(=O)Nc2ccc3ncnc(Nc4cccc(Br)c4)c3c2)CC1 | 598 | 4600 | 62 | 183 | 65 |  |
| CCCN(C/C=C/C(=O)Nc1ccc2ncnc(Nc3cccc(Br)c3)c2c1)CCC | 145 | 2280 | 2 | 1430 | 90 |  |
| COC/C=C/C(=O)Nc1ccc2ncnc(Nc3cccc(Br)c3)c2c1 | 8500 | 12100 | 370 | 8830 | 1130 |  |
| CN1CCC=C(C(=O)Nc2ccc3ncnc(Nc4cccc(Br)c4)c3c2)C1 | 2340 | 10500 | 478 | 5040 | 115 |  |
| CC(C)N(CC#CC(=O)Nc1ccc2ncnc(Nc3cccc(Br)c3)c2c1)C(C)C | 94 | 302 | 4 | 162 | 97 |  |
| COCOCC#CC(=O)Nc1ccc2ncnc(Nc3cccc(Br)c3)c2c1 |  | 2080 | 92 | 122 | 59 | 306 |
| O=C(C#CCN1CCOCC1)Nc1ccc2ncnc(Nc3cccc(Br)c3)c2c1 | 150 | 1660 | 2 | 53 | 20 |  |
| C/C=C/C(=O)Nc1ccc2ncnc(Nc3cccc(Br)c3)c2c1 |  | 13100 | 1100 | 91300 |  |  |
| O=C(/C=C/CN1CCSCC1)Nc1ccc2ncnc(Nc3cccc(Br)c3)c2c1 | 589 | 8470 | 12 | 2810 | 203 |  |
| O=C(/C=C/Cn1cccn1)Nc1ccc2ncnc(Nc3cccc(Br)c3)c2c1 | 1370 | 11100 | 568 | 15600 | 1120 |  |
| CN(C/C=C/C(=O)Nc1ccc2ncnc(Nc3cccc(Br)c3)c2c1)CCO | 329 | 7530 | 3 | 414 | 14 |  |
| COCC1CCCN1CC#CC(=O)Nc1ccc2ncnc(Nc3cccc(Br)c3)c2c1 (centres undefined) | 81 | 324 | 2 | 117 | 65 |  |
| CN(C)C/C=C/C(=O)Nc1ccc2ncnc(Nc3cccc(Br)c3)c2c1 |  | 2340 | 2 | 301 |  |  |
| O=C(C#CCO)Nc1ccc2ncnc(Nc3cccc(Br)c3)c2c1 |  |  | 43 | 16 |  |  |
| C=C(CN1CCOCC1)C(=O)Nc1ccc2ncnc(Nc3cccc(Br)c3)c2c1 |  | 470 | 3 | 458 | 107 | 128 |
| O=C(/C=C/CN1CCCCC1)Nc1ccc2ncnc(Nc3cccc(Br)c3)c2c1 | 182 | 2680 | 4 | 1560 | 106 |  |
| O=C(/C=C/CN1CCC(N2CCCCC2)CC1)Nc1ccc2ncnc(Nc3cccc(Br)c3)c2c1 | 756 | 4150 | 10 | 1590 | 68 |  |
| O=C(/C=C/N1CCOCC1)Nc1ccc2ncnc(Nc3cccc(Br)c3)c2c1 |  | 2020 | 1020 | 4180 | 215 | 1080 |

— ChEMBL document CHEMBL1134561, “6-Substituted-4-(3-bromophenylamino)quinazolines as putative irreversible inhibitors of the epidermal growth factor receptor (EGFR) and human epidermal growth factor receptor (HER-2) tyrosine kinases with enhanced antitumor activity” (J Med Chem, 2001)
